Experimental data from PMC7132385 (Antiviral Research, 2007).
In brackets after ≈: the same amount, converted by molar mass. Read-outs that look alike come from different tables or passages of the source.

Assays:
Berne virus torovirus = assay: Colorimetric MTT antiviral assay, Berne virus; type: cell-based, equine torovirus; conditions: read-out: EC50 (50% inhibition of virus infection), Berne virus torovirus
Outline: (§1)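 100 TCID50 of virus was preincubated with graded test compound for 1 h at 37 °C, 5% CO2, added to PBS-DEAE-washed cells for 1 h, then removed, and compound was re-added at the same concentrations in DMEM with 5% FBS. MTT (0.5 mg/ml final) was added for 2 h at day 2 (FCoV 79-1683, FIPV 79-1146) or day 3 (others), then DMSO lysis and OD570. EC50 is 50% protection from CPE.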

IBV Beaudette = assay: Colorimetric MTT antiviral assay, IBV Beaudette; type: cell-based, infectious bronchitis virus; conditions: read-out: EC50 (50% inhibition of virus infection), IBV Beaudette
Outline: as §1

[1] = Cytotoxicity MTT assay, FCWF cells; type: cell-based, feline; conditions: cat, FCWF cells
Outline: (§2)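 Cells grown in DMEM with 10% FBS and antibiotics were kept with a range of test compound concentrations for 3 days at 37 °C, 5% CO2. MTT was added to 0.5 mg/ml final for 2 h at 37 °C. Medium was removed and cells were lysed in DMSO (10 min, room temperature, rocking). OD was read at 570 nm. CC50 is the concentration lowering viability of 50% of cells, ± S.D.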

ST cells = assay: Cytotoxicity MTT assay, ST cells; type: cell-based, porcine; conditions: read-out: CC50 (50% cytotoxicity), ST, 3 days, ± S.D.
Outline: as §2

[2] = Cytotoxicity MTT assay, LR7 cells; type: cell-based, mouse; conditions: mouse
Outline: as §2

[3] = Maximum solubility of the compound; type: physicochemical
Equine arteritis virus = assay: Colorimetric MTT antiviral assay, equine arteritis virus; type: cell-based; conditions: read-out: EC50 (50% inhibition of virus infection), Equine arteritis virus
Outline: as §1

[4] = tested on: FIPV-Δ3abcFL (serotype II); assay: Immunoperoxidase; type: cell-based, feline coronavirus; conditions: read-out: EC50 (50% inhibition of virus infection), FIPV-Δ3abcFL (serotype II)
Outline: (§3)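 FCWF monolayers were given virus (MOI 0.5) that had been preincubated 1 h at 37 °C with test compound, for 1 h after a PBS-DEAE wash, then washed and given compound at the same concentrations. Cells were fixed in 4% formaldehyde for 15 min at 6 h post-infection (16 h for serotype I strain), permeabilised with 70% ethanol, and stained with cat FIP ascitic fluid plus HRP goat anti-cat. EC50 is 50% fewer microscopically counted infected foci than mock-treated cells.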

[5] = Cytotoxicity MTT assay, Ederm cells; type: cell-based, equine; conditions: horse, equine dermis (Ederm) cells
Outline: as §2

[6] = Cytotoxicity MTT assay, Vero cells; type: cell-based, simian; conditions: monkey (simian), Vero cells
Outline: as §2

[7] = tested on: porcine alveolar macrophages (PAMs); assay: Cytotoxicity by EMA staining, PAMs; type: cell-based; conditions: read-out: CC50 (50% cytotoxicity), PAMs, 24 h, ± S.D.
[8] = tested on: FIPV Black TN406HP (serotype I); assay: Immunoperoxidase; type: cell-based, feline coronavirus; conditions: read-out: EC50 (50% inhibition of virus infection), FIPV Black TN406HP (serotype I)
Outline: as §3

[9] = tested on: FCoV 79-1683 (serotype II); assay: Immunoperoxidase; type: cell-based, feline coronavirus; conditions: read-out: EC50 (50% inhibition of virus infection), FCoV 79-1683 (serotype II)
Outline: as §3

MHV-EFLM = assay: Immunoperoxidase; type: cell-based, mouse hepatitis virus; conditions: read-out: EC50 (50% inhibition of virus infection), MHV-EFLM
Outline: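 Murine LR7 fibroblasts expressing the MHV receptor were infected at MOI 0.5 with virus preincubated 1 h at 37 °C with test compound. After 1 h the inoculum was removed, cells were washed, and compound was re-added at the same concentrations. At 6 h cells were fixed in 4% formaldehyde and permeabilised with 70% ethanol. Immunoperoxidase staining used rabbit anti-MHV polyclonal plus HRP swine anti-rabbit. EC50 is the concentration lowering light-microscope infected-cell counts by 50% versus mock.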

[10] = tested on: FIPV Black TN406HP (serotype I); assay: Colorimetric MTT antiviral assay, FIPV Black TN406HP; type: cell-based, feline coronavirus; conditions: read-out: EC50 (50% inhibition of virus infection), FIPV Black TN406HP (serotype I), FCWF cells, 100 TCID50, 3 days, ± S.D.
Outline: as §1

FCWF cells = assay: Cytotoxicity MTT assay, FCWF cells; type: cell-based, feline; conditions: read-out: CC50 (50% cytotoxicity), FCWF; MTT assay, 3 days; ± S.D.
Outline: as §2

LR7 cells = assay: Cytotoxicity MTT assay, LR7 cells; type: cell-based, mouse; conditions: read-out: CC50 (50% cytotoxicity), LR7; MTT assay, 3 days; ± S.D.
Outline: as §2

[11] = tested on: FIPV 79-1146 (serotype II); assay: Colorimetric MTT antiviral assay, FIPV 79-1146; type: cell-based, feline coronavirus; conditions: read-out: EC50 (50% inhibition of virus infection), FIPV 79-1146 (serotype II), FCWF cells, 100 TCID50, 2 days, ± S.D.
Outline: as §1

retroviruses = conditions: read-out: EC50 against retroviruses; earlier studies; ref Balzarini et al., 1992; cited from earlier work
PRRSV Lelystad virus = assay: Immunoperoxidase; type: cell-based, porcine reproductive and respiratory syndrome virus; conditions: IPOX assay; for PRRSV Lelystad virus infection of PAMs reduced to: at 2 μM; for EC50: read-out: EC50 (50% inhibition of virus infection), PRRSV Lelystad virus, PAMs, MOI 1, 10 h post-infection, ± S.D.
Outline: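 Primary porcine alveolar macrophages were kept in EMEM with 10% FBS at 37 °C, 5% CO2. Virus at MOI 1 was preincubated 1 h at 37 °C with test compound, then added to cells for 1 h. Cells were washed with FBS-free medium and fixed in −20 °C methanol at 10 h post-infection. Peroxidase was blocked with azide/H2O2. Staining used anti-nucleocapsid MAb P3/27 with HRP anti-mouse. Infected cells were counted by light microscopy against mock-treated cells.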

[12] = tested on: FCoV 79-1683 (serotype II); assay: Colorimetric MTT antiviral assay, FCoV 79-1683; type: cell-based, feline coronavirus; conditions: read-out: EC50 (50% inhibition of virus infection), FCoV 79-1683 (serotype II), FCWF cells, 100 TCID50, 2 days, ± S.D.
Outline: as §1

[13] = tested on: equine dermis (Ederm) cells; assay: Cytotoxicity MTT assay, Ederm cells; type: cell-based; conditions: read-out: CC50 (50% cytotoxicity), Ederm; MTT assay, 3 days; ± S.D.
Outline: as §2

Vero cells = assay: Cytotoxicity MTT assay, Vero cells; type: cell-based, simian; conditions: read-out: CC50 (50% cytotoxicity), Vero; MTT assay, 3 days; ± S.D.
Outline: as §2

TGEV Purdue = assay: Colorimetric MTT antiviral assay, TGEV Purdue; type: cell-based, transmissible gastroenteritis virus; conditions: read-out: EC50 (50% inhibition of virus infection), TGEV Purdue, ST cells, 100 TCID50, 3 days, ± S.D.
Outline: as §1

[14] = MTT assay, Ederm cells, 100 TCID50, 3 days, ± S.D.
[15] = MTT assay, Vero cells, 100 TCID50, 3 days, ± S.D.
[16] = IPOX assay, FCWF cells, MOI 0.5, 6 h post-infection, ± S.D.
[17] = IPOX assay, FCWF cells, MOI 0.5, 16 h post-infection, ± S.D.
[18] = IPOX assay, LR7 cells, MOI 0.5, 6 h post-infection, ± S.D.

In the case of CN[C@@H]1[C@H](O[C@@H]2OC[C@@H](O)[C@H](O)[C@H]2O)[C@@H](O)[C@H](O[C@H]2c3cc(C)c(C(=O)N[C@H](C)C(=O)O)c(O)c3-c3c(cc4c(c3O)C(=O)c3cc(OC)cc(O)c3C4=O)[C@@H]2O)O[C@@H]1C [PRM-A, pradimicin-A, reference compound], the EC50 (Berne virus torovirus; Equine torovirus, 72 h) is reported as 31000 ± 24000 nM, the EC50 (IBV Beaudette; Avian coronavirus, Vero, 72 h) is reported as 2900 ± 2000 nM and the CC50 at 3 days [1] is reported as > 120000 nM. The CC50 (ST cells) was 121000 ± 27600 nM, the CC50 at 3 days [2] was > 120000 nM and the solubility [3] was 120 µM (≈ 101 µg/mL). The EC50 (Equine arteritis virus; Equine arteritis virus, 72 h) was > 120000 nM, the EC50 ([4]; Alphacoronavirus 1, 6 h) was > 120000 nM and the CC50 at 3 days [5] was > 120000 nM. The CC50 at 3 days [6] was 120000 ± 32400 nM, the CC50 [7] was 18100 ± 6400 nM and the EC50 ([8]; Alphacoronavirus 1, 16 h) was 7800 ± 2000 nM. The EC50 ([9]; Alphacoronavirus 1, 6 h) was > 120000 nM and the EC50 (MHV-EFLM; Murine coronavirus, LR7, 6 h) was 10700 ± 5800 nM.

For Cymbidium sp. agglutinin [CA], the EC50 [10] was 130 ± 2 nM, the CC50 (FCWF cells) was 3300 ± 800 nM and the CC50 (LR7 cells) was > 4000 nM. The EC50 [11] was 290 ± 110 nM and the EC50 (retroviruses) was 3 nM.

In the case of Galanthus nivalis agglutinin [GNA], the EC50 [10] is reported as 8 ± 5 nM, the EC50 (Berne virus torovirus; [14]) is reported as 120 ± 90 nM and the EC50 (IBV Beaudette; [15]) is reported as 0.2 ± 0.2 nM. The “PRRSV Lelystad virus infection of PAMs reduced to” value (PRRSV Lelystad virus) was 40%, the EC50 (PRRSV Lelystad virus) was > 2000 nM and the CC50 (FCWF cells) was > 2000 nM. The CC50 (ST cells) was > 2000 nM, the CC50 (LR7 cells) was > 2000 nM and the EC50 [12] was 430 ± 300 nM. The EC50 (Equine arteritis virus; [14]) was 180 ± 70 nM, the EC50 [4, 16] was 70 ± 40 nM and the CC50 [13] was > 2000 nM. The CC50 (Vero cells) was > 2000 nM, the CC50 [7] was > 2000 nM and the EC50 [11] was 130 ± 2 nM. It also gave an EC50 [8, 17] of 12 ± 6 nM, an EC50 [9, 16] of 200 ± 60 nM and an EC50 (TGEV Purdue) of 4 ± 0.8 nM. For the same molecule, the EC50 (MHV-EFLM; [18]) was 40 ± 20 nM.

In the case of Hippeastrum hybrid agglutinin [HHA], the EC50 [10] is reported as 7 ± 3 nM, the EC50 (Berne virus torovirus; [14]) is reported as 70 ± 70 nM and the EC50 (IBV Beaudette; [15]) is reported as 0.2 ± 0.2 nM. For the same molecule, the “PRRSV Lelystad virus infection of PAMs reduced to” value (PRRSV Lelystad virus) was 40%, the EC50 (PRRSV Lelystad virus) was > 2000 nM and the CC50 (FCWF cells) was > 2000 nM. For the same molecule, the CC50 (ST cells) was > 2000 nM, the CC50 (LR7 cells) was > 2000 nM and the EC50 [12] was 110 ± 30 nM. It also gave an EC50 (Equine arteritis virus; [14]) of 130 ± 40 nM, an EC50 [4, 16] of 30 ± 20 nM and a CC50 [13] of 1900 ± 300 nM. For the same molecule, the CC50 (Vero cells) was > 2000 nM, the CC50 [7] was > 2000 nM and the EC50 [11] was 100 ± 2 nM. The EC50 [8, 17] was 4 ± 2 nM, the EC50 [9, 16] was 60 ± 20 nM and the EC50 (MHV-EFLM; [18]) was 70 ± 20 nM.

B1: cyanovirin-N (protein, UniProt P81180 1-101, looked up)
Cyanovirin-N: LGKFSQTCYNSAIQGSVLTSTCERTNGGYNTSSIDLNSVIENVDGSLKWQPSNFIETCRNTQLAGSSELAAECKTRAQQFVSTKINLDDHIANIDGTLKYE
With B1 the CC50 (FCWF cells) was 1400 ± 500 nM and the CC50 (LR7 cells) was > 2000 nM.

B2: Urtica dioica agglutinin (protein, UniProt P11218 24-372, looked up)
Lectin/endochitinase 1: QRCGSQGGGGTCPALWCCSIWGWCGDSEPYCGRTCENKCWSGERSDHRCGAAVGNPPCGQDRCCSVHGWCGGGNDYCSGSKCQYRCSSSVRGPRVALSGNSTANSIGNVVVTEPLFDQMFSHRKDCPSQGFYSYHSFLVAAESFPAFGTIGDVATRKREVAAFLAHISQATSGERSDVENPHAWGLCHINTTTVTENDFCTSSDWPCAAGKKYSPRGPIQLTHNFNYGLAGQAIGEDLIQNPDLVEKDPIISFKTALWFWMSQHDNKPSCHDIVLNANSAANRIPNKGVIGNIISRAFGHDDFAVRSSSIGFYKRYCDMLGVSYGHDLKYWFDNTPSSEFQRIQMRVAA
B2 gave an EC50 [10] of 23 ± 12 nM, an EC50 (Berne virus torovirus; [14]) of 250 ± 200 nM and an EC50 (IBV Beaudette; [15]) of 50 ± 50 nM. It also gave an EC50 (PRRSV Lelystad virus) of 4800 ± 3200 nM, a CC50 (FCWF cells) of 2200 ± 300 nM and a CC50 (ST cells) of 6100 ± 1000 nM. It also gave a CC50 (LR7 cells) of 9900 ± 4800 nM, an EC50 [12] of 110 ± 30 nM and an EC50 (Equine arteritis virus; [14]) of 390 ± 10 nM. It also gave an EC50 [4, 16] of 140 ± 50 nM, a CC50 [13] of 9500 ± 3100 nM and a CC50 (Vero cells) of 3400 ± 1300 nM. The CC50 [7] was > 12000 nM, the EC50 [11] was 240 ± 140 nM and the EC50 [8, 17] was 20 ± 10 nM. It also gave an EC50 [9, 16] of 170 ± 100 nM, an EC50 (TGEV Purdue) of 80 ± 70 nM and an EC50 (MHV-EFLM; [18]) of 530 ± 20 nM.
